# Source: ChEMBL document CHEMBL5724801, “EUbOPEN Chemogenomics Library - Multiplex” (2024)
# Where “and” joins values, the source holds several entries; their conditions need not be identical. Equal entries are not always repeated.
# Test system: U2OS
# Assay: Multiplex assay against U2OS
# Assay type: toxicity, cell-based
# Conditions: human
# Procedure, shortened: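 Compound was added to live cells that had been stained at seeding with Hoechst33342, BioTracker Green Microtubule Cytoskeleton Dye, MitoTracker Red and Annexin V Alexa Fluor 680, and imaging followed on a CQ1 microscope at 37°C and 5% CO2. CellPathfinder machine-learning gating divided cells into Hoechst high-intensity objects or normal cells, normal cells into healthy, pyknosed or fragmented nuclei, and pyknosed cells into mitotic or apoptotic. Tubulin, mitochondrial-mass and membrane-permeability phenotypes are per cents of healthy-nucleus cells.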
# [1] = 12 h, 1 µM, compound concentration 1 uM
# [2] = 12 h, 10 µM, compound concentration 10 uM
# [3] = 24 h, 1 µM, compound concentration 1 uM
# [4] = 24 h, 10 µM, compound concentration 10 uM
# [5] = 48 h, 1 µM, compound concentration 1 uM
# [6] = 48 h, 10 µM, compound concentration 10 uM
smiles,measurement,setting,value
CC(N)C1CCC(C(=O)Nc2ccncc2)CC1 (centres undefined),Population Apoptotic (%),[1],33.33% and 18.75%
same,Population Fragmented Nuclei (%),[1],1.02% and 1.57%
same,Population Healthy Nuclei (%),[1],90.39% and 81.68%
same,Population Hoechst High Intensity Objects (%),[1],0%
same,Population Membrane Permeable-Phenotype (%),[1],0.68% and 1.28%
same,Population Mitochondria Different-Phenotype (%),[1],0.68% and 3.21%
same,Population Mitotic Cells (%),[1],66.67% and 81.25%
same,Population Normal (%),[1],100%
same,Population Pyknosed Nuclei (%),[1],8.59% and 16.75%
same,Population Tubulin-Different-Phenotype (%),[1],0.23% and 0.64%
same,Total Cell Count,[1],489 and 191
same,Population Apoptotic (%),[2],31.03% and 27.78%
same,Population Fragmented Nuclei (%),[2],0.73% and 1.2%
same,Population Healthy Nuclei (%),[2],92.2% and 87.95%
same,Population Hoechst High Intensity Objects (%),[2],0%
same,Population Membrane Permeable-Phenotype (%),[2],1.32% and 1.37%
same,Population Mitochondria Different-Phenotype (%),[2],0% and 11.64%
same,Population Mitotic Cells (%),[2],68.97% and 72.22%
same,Population Normal (%),[2],100%
same,Population Pyknosed Nuclei (%),[2],7.07% and 10.84%
same,Population Tubulin-Different-Phenotype (%),[2],0.79% and 0.68%
same,Total Cell Count,[2],410 and 166
same,Population Apoptotic (%),[3],41.18% and 41.67%
same,Population Fragmented Nuclei (%),[3],2.2% and 3.47%
same,Population Healthy Nuclei (%),[3],90.32% and 87.26%
same,Population Hoechst High Intensity Objects (%),[3],0%
same,Population Membrane Permeable-Phenotype (%),[3],0.65% and 1.33%
same,Population Mitochondria Different-Phenotype (%),[3],0.16% and 3.1%
same,Population Mitotic Cells (%),[3],58.82% and 58.33%
same,Population Normal (%),[3],100%
same,Population Pyknosed Nuclei (%),[3],7.48% and 9.27%
same,Population Tubulin-Different-Phenotype (%),[3],0.81% and 0.88%
same,Total Cell Count,[3],682 and 259
same,Population Apoptotic (%),[4],32.08% and 28.57%
same,Population Fragmented Nuclei (%),[4],1.38% and 0%
same,Population Healthy Nuclei (%),[4],89.48% and 85.29%
same,Population Hoechst High Intensity Objects (%),[4],0%
same,Population Membrane Permeable-Phenotype (%),[4],0.19% and 1.48%
same,Population Mitochondria Different-Phenotype (%),[4],0.19% and 6.9%
same,Population Mitotic Cells (%),[4],67.92% and 71.43%
same,Population Normal (%),[4],100%
same,Population Pyknosed Nuclei (%),[4],9.14% and 14.71%
same,Population Tubulin-Different-Phenotype (%),[4],0.19% and 0.49%
same,Total Cell Count,[4],580 and 238
same,Population Apoptotic (%),[5],48.51% and 53.33%
same,Population Fragmented Nuclei (%),[5],2.96% and 2.17%
same,Population Healthy Nuclei (%),[5],89.37% and 88.07%
same,Population Hoechst High Intensity Objects (%),[5],0%
same,Population Membrane Permeable-Phenotype (%),[5],1.02% and 1.48%
same,Population Mitochondria Different-Phenotype (%),[5],0.08% and 2.46%
same,Population Mitotic Cells (%),[5],51.49% and 46.67%
same,Population Normal (%),[5],100%
same,Population Pyknosed Nuclei (%),[5],7.67% and 9.76%
same,Population Tubulin-Different-Phenotype (%),[5],0.51% and 0.25%
same,Total Cell Count,[5],1317 and 461
same,Population Apoptotic (%),[6],45.33% and 46.15%
same,Population Fragmented Nuclei (%),[6],3.3% and 1%
same,Population Healthy Nuclei (%),[6],89.84% and 86%
same,Population Hoechst High Intensity Objects (%),[6],0.18% and 0%
same,Population Membrane Permeable-Phenotype (%),[6],0.82% and 1.45%
same,Population Mitochondria Different-Phenotype (%),[6],0.1% and 4.94%
same,Population Mitotic Cells (%),[6],54.67% and 53.85%
same,Population Normal (%),[6],99.82% and 100%
same,Population Pyknosed Nuclei (%),[6],6.87% and 13%
same,Population Tubulin-Different-Phenotype (%),[6],0.1% and 0.29%
same,Total Cell Count,[6],1094 and 400
C=CC(=O)N1CCC[C@@H](n2nc(C(=O)Nc3ccc(CC(=O)N(C)C)c(C)c3C)c3c(N)ncnc32)C1,Population Apoptotic (%),[1],31.58% and 48.15%
same,Population Fragmented Nuclei (%),[1],2.15% and 3.28%
same,Population Healthy Nuclei (%),[1],88.76% and 81.97%
same,Population Hoechst High Intensity Objects (%),[1],0%
same,Population Membrane Permeable-Phenotype (%),[1],1.08% and 0.67%
same,Population Mitochondria Different-Phenotype (%),[1],0.54% and 8.67%
same,Population Mitotic Cells (%),[1],68.42% and 51.85%
same,Population Normal (%),[1],100%
same,Population Pyknosed Nuclei (%),[1],9.09% and 14.75%
same,Population Tubulin-Different-Phenotype (%),[1],1.08% and 0%
same,Total Cell Count,[1],418 and 183
same,Population Apoptotic (%),[2],42.86% and 45.45%
same,Population Fragmented Nuclei (%),[2],1.65% and 3.24%
same,Population Healthy Nuclei (%),[2],88.47% and 84.86%
same,Population Hoechst High Intensity Objects (%),[2],0.23% and 0%
same,Population Mitotic Cells (%),[2],57.14% and 54.55%
same,Population Normal (%),[2],99.77% and 100%
same,Population Pyknosed Nuclei (%),[2],9.88% and 11.89%
same,Population Tubulin-Different-Phenotype (%),[2],0.27% and 3.82%
same,Total Cell Count,[2],426 and 185
same,Population Apoptotic (%),[3],37.21% and 57.14%
same,Population Fragmented Nuclei (%),[3],1.84% and 1.69%
same,Population Healthy Nuclei (%),[3],90.24% and 83.47%
same,Population Hoechst High Intensity Objects (%),[3],0.18% and 0%
same,Population Membrane Permeable-Phenotype (%),[3],0.41% and 2.54%
same,Population Mitochondria Different-Phenotype (%),[3],0.41% and 6.6%
same,Population Mitotic Cells (%),[3],62.79% and 42.86%
same,Population Normal (%),[3],99.82% and 100%
same,Population Pyknosed Nuclei (%),[3],7.92% and 14.83%
same,Population Tubulin-Different-Phenotype (%),[3],1.02% and 0%
same,Total Cell Count,[3],544 and 236
same,Population Apoptotic (%),[4],57.14% and 50%
same,Population Fragmented Nuclei (%),[4],2.56% and 2.27%
same,Population Healthy Nuclei (%),[4],87.18% and 86.82%
same,Population Hoechst High Intensity Objects (%),[4],0%
same,Population Membrane Permeable-Phenotype (%),[4],1.47% and 8.38%
same,Population Mitotic Cells (%),[4],42.86% and 50%
same,Population Normal (%),[4],100%
same,Population Pyknosed Nuclei (%),[4],10.26% and 10.91%
same,Population Tubulin-Different-Phenotype (%),[4],0.84% and 2.62%
same,Total Cell Count,[4],546 and 220
same,Population Apoptotic (%),[5],38.38% and 67.35%
same,Population Fragmented Nuclei (%),[5],2.8% and 4.6%
same,Population Healthy Nuclei (%),[5],87.64% and 82.86%
same,Population Hoechst High Intensity Objects (%),[5],0%
same,Population Membrane Permeable-Phenotype (%),[5],0.66% and 2.16%
same,Population Mitochondria Different-Phenotype (%),[5],0.11% and 7.41%
same,Population Mitotic Cells (%),[5],61.62% and 32.65%
same,Population Normal (%),[5],100%
same,Population Pyknosed Nuclei (%),[5],9.56% and 12.53%
same,Population Tubulin-Different-Phenotype (%),[5],0.66% and 0.31%
same,Total Cell Count,[5],1036 and 391
same,Population Apoptotic (%),[6],50.48% and 54.35%
same,Population Fragmented Nuclei (%),[6],1.98% and 2.5%
same,Population Healthy Nuclei (%),[6],87.11% and 83.12%
same,Population Hoechst High Intensity Objects (%),[6],0.1% and 0.31%
same,Population Membrane Permeable-Phenotype (%),[6],1.07% and 3.01%
same,Population Mitochondria Different-Phenotype (%),[6],0.12% and 6.02%
same,Population Mitotic Cells (%),[6],49.52% and 45.65%
same,Population Normal (%),[6],99.9% and 99.69%
same,Population Pyknosed Nuclei (%),[6],10.91% and 14.37%
same,Population Tubulin-Different-Phenotype (%),[6],0.95% and 1.5%
same,Total Cell Count,[6],963 and 321
